Hits are enriched below; roughly 1.3% of the tested compounds scored in any of these assays.
Mdm2 ligase inh: MDM2-luciferase reporter signal enhancers, primary screen, MDM2 E3 ligase inhibitor project, cell-based, luminescence, 1536-well; cell-based MDM2 ubiquitination luciferase reporter, 2 h; 0 = plate control, 100 = twice control, blank-subtracted; signal enhancement, % at 5 µM; hit rate 0.11% among 210,000; AID 1230, 2008;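 active = signal enhancement of 30% or more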;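 note: luminescence tracks abundance of the self-degrading MDM2-luciferase fusion protein; higher signal means inhibition of MDM2 E3 ligase activity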
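Material: stable MDM2–luciferase fusion reporter cells / Quantity: 2000 cells/well / Dosing: single 5 µM compound dose, 0.2% final DMSO / Buffer or medium: DMEM / Schedule: 4 h cell settling then 2 h compound exposure, 37 °C / Detection: luminescence with SteadyLite reagent, 15 min at room temperature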
PERK inh: block of dimerizer-induced PERK translation repression, primary screen, PERK inhibitor project, CHO PERK-DD cells, SEAP luminescence, HTS | Eukaryotic translation initiation factor 2-alpha kinase 3 (Homo sapiens), Q9NZJ5 | CHO PERK-DD fusion, SEAP luminescence translation reporter | inhibition, % at 5.6 µM | hit rate 0.17% among 220,000 | AID 1416, 2008;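 active = inhibition above the mean inhibition of all tested compounds plus 3 SD, set separately per screening campaign, cut at about 2.9% in these data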;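 note: PERK kinase domain activated by AP20187 dimerizer at 100 nM; 0% = DMSO with dimerizer and 100% = rapamycin at 8.4 µM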
Hck-Nef inh: inhibitors of Nef-activated human Hck kinase, primary screen, biochemical, Z-Lyte FRET, 384-well, Hck-YEEI. Tyrosine-protein kinase HCK (Homo sapiens), P08631. Recombinant Hck-YEEI plus Nef, Z-Lyte FRET kinase assay. inhibition, % at 20 µM. hit rate 0.68% among 220,000. AID 463187, 2010;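 active = Hck-Nef kinase inhibition above about 50%, limit read from the data; inactive = inhibition below that limit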;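 note: 0% = DMSO with Hck plus Nef and 100% = Hck alone without Nef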
PKD1 kinase inh: inhibitors of human PKD1 kinase, biochemical, fluorescence polarization; PKD1 kinase fluorescence polarization assay; inhibition, % (concentration not given with the values); hit rate 0.056% among 200,000; AID 797, 2007; in the data active = inhibition above about 50%
Target sequence (Q15139 whole entry, looked up): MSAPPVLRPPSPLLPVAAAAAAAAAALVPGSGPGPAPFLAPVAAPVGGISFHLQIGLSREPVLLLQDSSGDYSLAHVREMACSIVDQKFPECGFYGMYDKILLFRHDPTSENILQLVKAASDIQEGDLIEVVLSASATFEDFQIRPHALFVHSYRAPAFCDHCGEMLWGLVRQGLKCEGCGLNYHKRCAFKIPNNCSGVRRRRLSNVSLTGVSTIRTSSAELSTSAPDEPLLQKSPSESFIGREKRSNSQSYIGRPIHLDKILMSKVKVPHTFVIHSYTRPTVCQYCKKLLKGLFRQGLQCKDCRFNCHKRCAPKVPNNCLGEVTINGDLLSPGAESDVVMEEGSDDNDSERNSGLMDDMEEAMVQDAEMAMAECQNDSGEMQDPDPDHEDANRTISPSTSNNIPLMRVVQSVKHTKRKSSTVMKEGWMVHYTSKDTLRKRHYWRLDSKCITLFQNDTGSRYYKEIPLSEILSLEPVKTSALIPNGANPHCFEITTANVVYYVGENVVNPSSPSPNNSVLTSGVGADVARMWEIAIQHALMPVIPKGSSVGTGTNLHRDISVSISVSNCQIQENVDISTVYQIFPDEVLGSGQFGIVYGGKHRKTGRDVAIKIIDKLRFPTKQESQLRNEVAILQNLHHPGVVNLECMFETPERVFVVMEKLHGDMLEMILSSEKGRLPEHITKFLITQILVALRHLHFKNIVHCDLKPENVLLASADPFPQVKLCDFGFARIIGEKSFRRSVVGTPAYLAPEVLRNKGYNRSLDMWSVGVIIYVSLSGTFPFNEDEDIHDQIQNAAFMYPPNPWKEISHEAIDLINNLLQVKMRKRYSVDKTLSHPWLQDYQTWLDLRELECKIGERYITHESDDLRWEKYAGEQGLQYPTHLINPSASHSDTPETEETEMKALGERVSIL
H9c2 TAG inh: inhibitors of triacylglycerol accumulation, primary screen, cell-based, uHTS, fluorescence, H9c2 | H9c2 cells, Nile Red lipid (TAG) fluorescence; cells loaded with 200 µM oleic acid | inhibition, % at 12.5 µM | hit rate 0.66% among 230,000;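 active = pattern-corrected inhibition of lipid staining of at least 50% with the nuclear-stain viability signal not falling by more than 50%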;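 note: 0% = DMSO wells and 100% = triacsin C control wells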
Rad51 HR inh: human RAD51 strand exchange inhibitors, primary screen, biochemical, fluorescence; DNA repair protein RAD51 homolog 1 (Homo sapiens), Q06609; hRad51 DNA strand exchange, fluorescence dequenching; inhibition, % at 10 µM; hit rate 0.085% among 200,000; AID 1385, 2008;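 active = inhibition above 40% at the single screening dose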;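 note: 0% = DMSO control wells and 100% = blanks with heterologous ssDNA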
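Test system: preformed human Rad51 ssDNA filaments. Compound dosing: single dose, 10 µM final compound. Incubation: filaments 15 min 37 °C, then compound 30 min. Technique: FRET fluorescence dequenching, excitation 485 nm, emission 520 nm. Read-out basis: percent inhibition from fluorescence, normalised to plate control and blank means. Benchmarks: plate controls and plate blanks.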
Active calls of the source: *; nt = no result given.

SMILES | Mdm2 ligase inh | PERK inh | Hck-Nef inh | PKD1 kinase inh | H9c2 TAG inh | Rad51 HR inh
O=C(Nc1cccc(Cl)c1)c1cc(N=Nc2ccc([N+](=O)[O-])cc2Cl)ccc1O | -14 | 0 | 83* | nt | nt | 10
Cc1ccc(C2(C(F)(F)F)NC(=O)N3CCN=C3S2)cc1 (stereo unspecified) | 4 | 2.9* | 1 | 1 | nt | 3
C(=N\NC1=Nc2cccc3cccc1c23)/c1ccccn1 | -18 | 0 | 29 | 2 | 51* | -19
CC(C)=NOC(=O)c1ccc(-c2ccccc2)cc1 | 6 | 1 | 2 | -12 | nt | 7
CCOC(=O)c1c(C)n(C)c2cc(-c3ccc(F)cc3)c(O)cc12 | -6 | 0 | 2 | -1 | nt | -3
Cc1cc(NCC2CCCO2)n2c(nc3ccccc32)c1C#N (stereo unspecified) | -27 | -3 | 95* | -5 | 16 | -6
O=C(CSc1nnc(Nc2ccccc2)s1)NN1C(=O)NC2(CCCCC2)C1=O | -4 | 0 | 6 | 5 | nt | -6
CN(C)Cc1c(O)ccc2c3c(c(=O)oc12)CCCCC3 | 0 | 0 | 76* | -4 | 2 | 0
COc1ccc(/C=C/C(=O)N[C@@H](C)C(=O)O)cc1 | -15 | 3.4* | 6 | -6 | nt | -1
Cc1cccc(N2CCN(C(=O)c3c(C)nn(Cc4ccccc4Cl)c3C)CC2)c1C | -7 | -2 | -21 | -2 | 9 | -2
Cc1csc2nc(CNC(=O)CCC(=O)O)cn12 | -3 | 3.4* | -5 | -1 | 0 | -1
Cc1ccc(S(=O)(=O)N(C)C)cc1NC(=O)C1CCCCN1S(=O)(=O)c1ccccc1 (stereo unspecified) | nt | nt | nt | nt | 7 | nt
COc1c(NC=O)c2c(c([N+](=O)[O-])c1OC)C(=O)OC2 | nt | nt | nt | nt | 0 | nt
O=C(Nc1ccncc1)Nc1ccncc1 | 41* | 0 | 26 | 4 | 10 | 6
CCSC(=Nc1ccccc1)Nc1ccccc1 | -6 | 0 | -16 | -4 | -21 | -9
O=C(CSc1ncn(-c2ccccc2)n1)c1cccs1 | -17 | 0 | -1 | -2 | -30 | 68*
O=c1c([N+](=O)[O-])cc(C(F)(F)F)cn1Cc1c(Cl)cccc1Cl | -8 | 3.3* | 0 | -17 | -5 | nt
CCOC(=O)c1sc2nc3c(SCCC#N)cc(C(=O)c4cc(F)ccc4O)cn3c(=O)c2c1C | 1 | 1 | 4 | -3 | nt | -71
Cc1cc(C)c(S(=O)(=O)Nc2ccc3c4c(cccc24)CC3)c(C)c1 | 12 | 1 | 4 | 9 | 58* | -10
Nc1ncnc2c(C3OC(CO)C(O)C3O)c[nH]c12 (stereo unspecified) | nt | nt | nt | nt | 131 | nt
O=C(Nc1ccncc1)c1ccc2ncsc2c1 | nt | nt | nt | nt | -5 | nt
Cc1cccc(C)c1Nc1nnc(SCc2cc([N+](=O)[O-])cc3c2OCOC3)s1 | -7 | -2 | -14 | -12 | nt | 2
CC(=O)c1ccc2oc3ccccc3c(=O)c2c1 | nt | nt | nt | nt | -6 | nt
CCN1C=C(C(=O)OC)C(c2cccc(C)c2)C(C(=O)OC)=C1 | -7 | 1 | 66* | -26 | 35 | 7
O=C(N/N=C/c1cccc(OC(=O)c2cccc(Br)c2)c1)c1ccncc1 | nt | nt | nt | nt | -6 | nt
SMILES | Mdm2 ligase inh | PERK inh | Hck-Nef inh | PKD1 kinase inh | H9c2 TAG inh | Rad51 HR inh
CSc1nc(Oc2ccc(F)cc2)c2ccccc2n1 | 0 | 2 | 1 | 12 | nt | -3
O=S(=O)(c1ccc(N2CCC(c3ccc(Cl)cc3)=N2)cc1)N(CCO)CCO | -13 | 0 | 82* | 5 | nt | -1
O=C(O)c1ccc(CS(=O)c2cccc(C(F)(F)F)c2)o1 (stereo unspecified) | -10 | 3.7* | 1 | -3 | nt | 12
COc1cc(/C=C2\SC(=O)N(c3cccc(Cl)c3)C2=O)cc([N+](=O)[O-])c1O | -4 | 1 | 45 | -6 | 4 | 3
COc1ccc(/C=N/NC(=O)COc2ccccc2-c2ccccc2)cc1 | -11 | 1 | 1 | -5 | 59* | -7
Cc1ccc(-n2c(-c3ccccc3)c[n+]3c2CCc2ccccc2-3)c(C)c1 | -7 | 1 | 26 | 5 | 3 | 16
O=C(NCCC1=CCCCC1)C1CCN(S(=O)(=O)N2CCCC2)CC1 | -4 | 1 | 28 | -2 | -7 | -8
CC1=C/C(=N\NC(=S)Nc2cccnc2)CC(C)(C)C1 | -92 | 0 | -26 | 1 | 53* | -9
CC(C)Cc1cc(C(=O)NCc2cccs2)no1 | -28 | 3.4* | -5 | -7 | 11 | 0
O=C(O)/C=C/c1cn(Cc2ccccc2)nc1-c1cccnc1 | nt | 1 | 12 | nt | -11 | 45*
CCOC(=O)c1[nH]c(C)c(C(=O)O)c1C | -3 | 3.3* | 6 | -4 | nt | 2
O=C1N/C(=C/c2ccc(N3CCOCC3)o2)C(=O)N1c1ccccc1 | 47* | 1 | -2 | -2 | nt | -69
C=C(C)COc1ccc(-c2n[nH]c(C)c2-c2ccc(OC)c(OC)c2)c(O)c1 | -13 | -2 | 6 | nt | 56* | 13
S=c1[nH]nc(-c2cc(-c3ccccc3)n[nH]2)n1/N=C/C(Br)=C/c1ccccc1 | -5 | 0 | 25 | nt | 72* | -7
Cc1onc(-c2ccccc2)c1CNC(=O)Nc1cccc(Cl)c1 | -4 | -1 | 9 | nt | -26 | 4
O=C(CCl)N=c1sccn1Cc1ccc(Cl)cc1Cl | -10 | 1 | 30 | -7 | 59* | -5
COc1ccc(C(CNC(=O)C(CC(C)C)NS(=O)(=O)c2ccc(C)cc2)N2CCOCC2)cc1 (stereo unspecified) | nt | nt | nt | nt | 11 | nt
Cn1cccc1C(=O)NC(=O)COC(=O)c1cc(S(=O)(=O)N2CCCCC2)ccc1Cl | 7 | 0 | 26 | 91* | nt | -25
CC(=O)c1nnn(-c2c(F)cccc2F)c1C | -5 | 3.1* | 6 | nt | 0 | 13
CCN(CC)S(=O)(=O)c1ccc2c(c1)nc(SC(C)C(N)=O)n2-c1ccc(OC)cc1 (stereo unspecified) | -11 | -1 | 1 | -7 | 13 | 63*
O=C(Nc1ccc2[nH]c(=O)[nH]c2c1)c1ccc([N+](=O)[O-])o1 | nt | nt | nt | nt | 53* | nt
Cc1cc(/C=C2\SC(=S)NC2=O)c(C)n1-c1cccc(O)c1 | -23 | 2 | 65* | nt | 10 | -106
CCOC(=O)CSc1nc2nc(Cl)c(Cl)nc2[nH]1 | nt | nt | nt | nt | 6 | nt

Screens as filed in PubChem.
